Drawing on ChEMBL document CHEMBL5357024, “MDM2 Antagonist Idasanutlin Reduces HDAC1/2 Abundance and Corepressor Partners but Not HDAC3” (ACS Med Chem Lett, 2024), this text covers Activity for one compound.

What all share (assay type): cell-based
For experiment [1], the target named is T1, E3 ubiquitin-protein ligase Mdm2/Histone deacetylase 2 (Homo sapiens) (UniProt Q00987+Q92769). As to the kind of experiment: PROTAC activity at MDM2/HDAC2 in human HCT-116 cells assessed as induction of HDAC2 degradation by Western blot analysis. To be noted: dose 0.01-10 µM. On the technique in general: In western blotting, separated proteins are transferred to a membrane and probed.
T1 sequence (Q00987 whole entry, looked up): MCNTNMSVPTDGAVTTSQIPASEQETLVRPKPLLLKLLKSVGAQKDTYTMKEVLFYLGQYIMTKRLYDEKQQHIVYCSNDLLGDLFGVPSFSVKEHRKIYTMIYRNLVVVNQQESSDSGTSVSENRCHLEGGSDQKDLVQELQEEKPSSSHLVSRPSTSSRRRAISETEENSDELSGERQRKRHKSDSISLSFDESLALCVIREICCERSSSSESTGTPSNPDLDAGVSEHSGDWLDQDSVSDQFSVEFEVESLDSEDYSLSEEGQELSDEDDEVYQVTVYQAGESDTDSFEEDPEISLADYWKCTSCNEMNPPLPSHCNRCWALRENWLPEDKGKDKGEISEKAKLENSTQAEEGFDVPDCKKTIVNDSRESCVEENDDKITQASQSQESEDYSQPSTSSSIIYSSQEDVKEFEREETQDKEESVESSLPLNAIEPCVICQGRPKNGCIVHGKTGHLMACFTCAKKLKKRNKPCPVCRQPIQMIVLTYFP
T1 sequence (Q92769 whole entry, looked up): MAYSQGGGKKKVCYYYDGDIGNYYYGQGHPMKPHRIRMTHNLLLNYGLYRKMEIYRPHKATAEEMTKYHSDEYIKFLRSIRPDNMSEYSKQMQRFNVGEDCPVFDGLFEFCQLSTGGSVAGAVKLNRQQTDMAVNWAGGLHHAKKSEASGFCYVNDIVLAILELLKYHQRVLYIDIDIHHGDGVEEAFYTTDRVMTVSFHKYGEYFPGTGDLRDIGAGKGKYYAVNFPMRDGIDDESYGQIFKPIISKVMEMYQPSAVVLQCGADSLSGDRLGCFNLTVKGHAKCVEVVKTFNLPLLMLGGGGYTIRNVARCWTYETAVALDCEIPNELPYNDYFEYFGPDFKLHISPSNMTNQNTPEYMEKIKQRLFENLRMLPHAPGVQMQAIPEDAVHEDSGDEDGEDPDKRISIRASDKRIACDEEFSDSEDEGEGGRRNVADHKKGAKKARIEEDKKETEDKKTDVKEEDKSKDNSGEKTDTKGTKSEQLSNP

Experiment [2] addresses Lysine-specific histone demethylase 1A (Homo sapiens) (UniProt O60341). As to the kind of experiment: Induction of LSD1 degradation in human HCT-116 cells assessed as reduction in LSD1 abundance by measuring remaining activity at 0.25 uM measured after 24 hrs by Western blot analysis (reference value: 100%). An outline of the steps:
(§1)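 HCT116 cells seeded in six-well plates for 24 h, then exposed 24 h to compound (0.01–10 μM) or DMSO in fresh medium. Lysis in Tris-HCl/NaCl/NP-40/Triton X-100 with protease inhibitor. Bradford-normalised 30 μg protein per lane. Quantitative Western blot used specific HDAC1, HDAC2, HDAC3, LSD1 or Sin3a antibodies with IRDye secondaries. Abundance compared with DMSO, n = 2 replicates.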

Experiment [3] concerns the target T2, Paired amphipathic helix protein Sin3a (Homo sapiens) (UniProt Q96ST3).
T2 sequence (whole entry): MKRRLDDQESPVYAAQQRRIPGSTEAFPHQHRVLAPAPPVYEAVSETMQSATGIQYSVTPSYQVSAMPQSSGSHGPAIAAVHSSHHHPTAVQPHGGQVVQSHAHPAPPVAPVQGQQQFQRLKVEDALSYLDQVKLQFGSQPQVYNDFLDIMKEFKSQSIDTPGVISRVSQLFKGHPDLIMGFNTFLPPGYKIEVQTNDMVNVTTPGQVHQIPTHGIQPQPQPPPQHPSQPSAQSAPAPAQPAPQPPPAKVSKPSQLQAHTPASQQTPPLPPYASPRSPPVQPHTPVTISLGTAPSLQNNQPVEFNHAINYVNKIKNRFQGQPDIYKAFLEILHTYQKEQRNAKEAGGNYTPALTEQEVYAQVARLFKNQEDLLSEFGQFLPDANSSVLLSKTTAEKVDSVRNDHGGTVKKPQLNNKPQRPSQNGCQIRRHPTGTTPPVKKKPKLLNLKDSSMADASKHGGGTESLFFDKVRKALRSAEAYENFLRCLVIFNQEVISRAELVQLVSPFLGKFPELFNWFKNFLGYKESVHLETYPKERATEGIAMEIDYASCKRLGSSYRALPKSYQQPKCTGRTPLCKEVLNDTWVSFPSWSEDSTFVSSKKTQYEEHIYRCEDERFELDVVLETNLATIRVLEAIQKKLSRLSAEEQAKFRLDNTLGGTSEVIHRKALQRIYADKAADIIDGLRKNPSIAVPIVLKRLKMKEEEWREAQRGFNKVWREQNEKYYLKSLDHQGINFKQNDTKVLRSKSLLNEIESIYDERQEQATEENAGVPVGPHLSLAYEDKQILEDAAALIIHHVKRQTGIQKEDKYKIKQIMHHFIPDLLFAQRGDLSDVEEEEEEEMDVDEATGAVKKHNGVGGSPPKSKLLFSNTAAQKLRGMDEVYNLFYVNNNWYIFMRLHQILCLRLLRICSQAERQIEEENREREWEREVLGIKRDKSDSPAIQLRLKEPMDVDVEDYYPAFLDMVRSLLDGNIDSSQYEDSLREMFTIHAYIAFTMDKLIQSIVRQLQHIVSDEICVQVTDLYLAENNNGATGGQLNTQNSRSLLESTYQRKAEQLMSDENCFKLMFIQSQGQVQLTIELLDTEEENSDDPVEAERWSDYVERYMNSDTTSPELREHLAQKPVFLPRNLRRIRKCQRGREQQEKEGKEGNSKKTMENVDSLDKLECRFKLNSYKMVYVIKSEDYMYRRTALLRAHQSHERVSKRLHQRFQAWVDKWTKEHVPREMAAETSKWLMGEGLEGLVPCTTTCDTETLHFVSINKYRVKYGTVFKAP
The experiment in a line: Induction of SIN3A degradation in human HCT-116 cells assessed as reduction in SIN3A abundance by measuring remaining activity at 0.01 uM measured after 24 hrs by Western blot analysis (reference value: 100%). An outline of the steps:
as §1

The target in experiment [4] is T2, Paired amphipathic helix protein Sin3a (Homo sapiens). The experiment in a line: Induction of SIN3A degradation in human HCT-116 cells assessed as reduction in SIN3A abundance by measuring remaining activity at 0.1 uM measured after 24 hrs by Western blot analysis (reference value: 100%). An outline of the steps: as §1
For experiment [5], the target named is T1, E3 ubiquitin-protein ligase Mdm2/Histone deacetylase 2 (Homo sapiens). As to the kind of experiment: PROTAC activity at MDM2/HDAC2 in human HCT-116 cells assessed as decrease in HDAC2 abundance by measuring remaining activity at 0.5 uM measured after 24 hrs by Western blot analysis (reference value: 100%). An outline of the steps: as §1
The target in experiment [6] is T2, Paired amphipathic helix protein Sin3a (Homo sapiens). As to the kind of experiment: Induction of SIN3A degradation in human HCT-116 cells assessed as reduction in SIN3A abundance by measuring remaining activity at 5 uM measured after 24 hrs by Western blot analysis (reference value: 100%). An outline of the steps: as §1

As for `COc1cc(C(=O)NCCOCCOCCOCCOCCC(=O)Nc2ccc(C(=O)Nc3ccccc3N)cc2)ccc1NC(=O)[C@@H]1N[C@@H](CC(C)(C)C)[C@](C#N)(c2ccc(Cl)cc2F)[C@H]1c1cccc(Cl)c1F`, the Activity result in experiment [1] was “Dose-Dependent Effect”; in experiment [2], 95%; in experiment [3], 104%; in experiment [4], 99%; in experiment [5] it was 89%; in experiment [6], 53%.
